ChEMBL document CHEMBL4842318, “A γ-lactam siderophore antibiotic effective against multidrug-resistant Pseudomonas aeruginosa, Klebsiella pneumoniae, and Acinetobacter spp” (Eur J Med Chem, 2021)

Columns and labels:
Acinetobacter baumannii [1] = assay: Antibacterial activity against carbapenem resistant Acinetobacter baumannii isolate PR-482 assessed as bacterial growth inhibition by microdilution method; assay type: functional
How it was run: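 Broth microdilution in Chelex-treated, iron-depleted cation-adjusted Mueller-Hinton broth, following the protocol used for siderophore-containing antibiotics; inoculum lowered to 6 × 10^4 cfu/mL; MIC read as growth inhibition, in μg/mL.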

[2] = Antibacterial activity against carbapenem susceptible Acinetobacter nosocomialis isolate PR-412 assessed as bacterial growth inhibition by microdilution method; assay type: functional
How it was run: (§1)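 Broth microdilution MIC in iron-depleted (Chelex resin-treated) cation-adjusted Mueller-Hinton broth, following the protocol used for siderophore-containing antibiotics. Inoculum was lowered to 6 × 10^4 cfu/mL.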

Acinetobacter baumannii [3] = assay: Antibacterial activity against carbapenem resistant Acinetobacter baumannii isolate PR-351 assessed as inhibition of bacterial growth at 1:1 compound to sulbactam concentration by microdilution method; assay type: functional
How it was run: (§2)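 Iron-depleted (Chelex-treated) cation-adjusted Mueller-Hinton broth microdilution; inoculum 6 × 10^4 cfu/mL. Test agent and sulbactam mixed 1:1 by mass and serially 2-fold diluted together. MIC in μg/mL.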

Acinetobacter baumannii [4] = assay: Antibacterial activity against carbapenem resistant Acinetobacter baumannii isolate PR-459 assessed as inhibition of bacterial growth at 1:1 compound to sulbactam concentration by microdilution method; assay type: functional; how it was run: as §2
Acinetobacter baumannii [5] = assay: Antibacterial activity against carbapenem resistant Acinetobacter baumannii isolate PR-325 assessed as inhibition of bacterial growth in presence of 20 ug/ml sulbactam by microdilution method; assay type: functional; conditions: dose 20 µg/ml
Acinetobacter baumannii [6] = assay: Antibacterial activity against carbapenem resistant Acinetobacter baumannii isolate PR-351 assessed as inhibition of bacterial growth in presence of 20 ug/ml sulbactam by microdilution method; assay type: functional; conditions: dose 20 µg/ml
Hepatocyte = assay: Cytotoxicity against human hepatocytes at 100 uM; assay type: cell-based
Pseudomonas aeruginosa [7] = assay: Antibacterial activity against wild type Pseudomonas aeruginosa isolate PR-604 assessed as inhibition of bacterial growth by microdilution method; assay type: functional; how it was run: as §1
Pseudomonas aeruginosa [8] = assay: Antibacterial activity against wild type Pseudomonas aeruginosa isolate PR-668 leucine at 533 residue assessed as inhibition of bacterial growth by microdilution method; assay type: functional; how it was run: as §1
[9] = Substrate activity at NDM1 (unknown origin) assessed as ratio of Kcat to Km by measuring hydrolysis by spectrophotometry; assay type: ADME
How it was run: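 Substrate hydrolysis (600 μM start) followed at 336 nm (Δε336 = −4362 M−1 cm−1, 0.2 cm cuvette) to completion; velocities over 10 s intervals along progress curve; Km, Vmax from double reciprocal plot, kcat = Vmax/[E].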

[10] = Plasma concentration in SC dosed CD-1 mouse treated four times at 6 hrs interval measured after 0.167 hrs; assay type: ADME, organism-based
How it was run: (§3)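 CD-1 mice dosed SC at 50 mg/kg. Plasma sampled at 0.167 to 24 h, three individual mice per time point, reported as mean and SD in ng/mL.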

[11] = Plasma concentration in SC dosed CD-1 mouse treated four times at 6 hrs interval measured after 2 hrs; assay type: ADME, organism-based; how it was run: as §3
Acinetobacter baumannii [12] = assay: Antibacterial activity against carbapenem susceptible Acinetobacter baumannii isolate PR-340 assessed as inhibition of bacterial growth in presence of 20 ug/ml sulbactam by microdilution method

Question: Which MIC (Acinetobacter baumannii [1]) does the source give for CC(C)(O/N=C(\C(=O)N[C@H]1CN2CC(C(=O)NCCN3C(=O)c4cc(O)c(O)cc4C3=O)=C(C(=O)O)N2C1=O)c1nc(N)sc1Cl)C(=O)O here?
Answer: > 16 µg/mL

Question: What about the MIC [2] of the same molecule?
Answer: > 16 µg/mL

Question: What about the MIC (Acinetobacter baumannii [3]) of the same molecule?
Answer: 16 µg/mL

Question: And the MIC (Acinetobacter baumannii [4])?
Answer: 8 µg/mL

Question: And the MIC (Acinetobacter baumannii [5])?
Answer: > 16 µg/mL

Question: And the MIC (Acinetobacter baumannii [6])?
Answer: ≤ 0.25 µg/mL

Question: What about the Activity (Hepatocyte) of the same molecule?
Answer: Non-Toxic

Question: What about the MIC (Pseudomonas aeruginosa [7]) of the same molecule?
Answer: ≤ 0.25 µg/mL

Question: What about the MIC (Pseudomonas aeruginosa [8]) of the same molecule?
Answer: > 16 µg/mL

Question: And the Kcat/Km [9]?
Answer: 20000 M⁻¹ s⁻¹

Question: What about the concentration at 0.167 h [10] of the same molecule?
Answer: 47400 ng/mL

Question: And the concentration at 2 h [11]?
Answer: 3070 ng/mL

Question: What about the MIC (Acinetobacter baumannii [12]) of the same molecule?
Answer: ≤ 0.25 µg/mL
